We go through eleven compounds from ChEMBL document CHEMBL1139420, “Antibacterial profile against drug-resistant Staphylococcus epidermidis clinical strain and structure-activity relationship studies of 1H-pyrazolo[3,4-b]pyridine and thieno[2,3-b]pyridine derivatives” (Bioorg Med Chem, 2008).

One data set relates to Serratia marcescens. Description: Antibacterial activity against drug-resistant Serratia marcescens clinical isolate assessed as inhibition zone diameter after 24 hrs by antibacterial susceptibility test. Format: functional, organism-based.
For the next data set, the system named is Proteus mirabilis. Description: Antibacterial activity against drug-resistant Proteus mirabilis clinical isolate assessed as inhibition zone diameter after 24 hrs by antibacterial susceptibility test. Format: functional, organism-based.
Another data set has as its system Pseudomonas aeruginosa. Description: Antibacterial activity against drug-resistant Pseudomonas aeruginosa clinical isolate assessed as inhibition zone diameter after 24 hrs by antibacterial susceptibility test. In kind it is functional, organism-based.
Another data set concerns Enterobacter cloacae. The experiment in a line: Antibacterial activity against drug-resistant Enterobacter cloacae clinical isolate assessed as inhibition zone diameter after 24 hrs by antibacterial susceptibility test. Format: functional, organism-based.
Data set [1] concerns Acinetobacter calcoaceticus. Description: Antibacterial activity against drug-resistant Acinetobacter calcoaceticus clinical isolate assessed as inhibition zone diameter after 24 hrs by antibacterial susceptibility test. In kind it is functional, organism-based.
For another data set, the system named is Klebsiella pneumoniae. The experiment in a line: Antibacterial activity against drug-resistant Klebsiella pneumoniae clinical isolate assessed as inhibition zone diameter after 24 hrs by antibacterial susceptibility test. In kind it is functional, organism-based.
The subject of a further data set is Enterococcus faecalis. The experiment in a line: Antibacterial activity against drug-resistant Enterococcus faecalis clinical isolate assessed as inhibition zone diameter after 24 hrs by antibacterial susceptibility test. In kind it is functional, organism-based.
Data set [2] deals with Staphylococcus epidermidis. The experiment in a line: Antibacterial activity against drug-resistant Staphylococcus epidermidis clinical isolate at 10 times MIC. Format: functional, organism-based. The procedure, abridged: (§1)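 Growth-curve assay on fluoro-substituted derivatives (ortho-, meta-, para-F). Logarithmic-phase cultures incubated with compound at 1× and 10× MIC and at 5 mg/mL. Optical density at 560 nm monitored over 6 h and expressed as growth (%) relative to untreated control.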

Data set [3] deals with Staphylococcus epidermidis. Description: Antibacterial activity against drug-resistant Staphylococcus epidermidis clinical isolate assessed as inhibition zone diameter after 24 hrs by antibacterial susceptibility test. Format: functional.
In data set [4] the test system is Staphylococcus epidermidis. Description: Antibacterial activity against drug-resistant Staphylococcus epidermidis clinical isolate after 24 hrs by macro-dilution broth method. In kind it is functional.
Data set [5] in a line: Cytotoxicity against human PBMC assessed as cell viability at 700 uM after 3 to 5 days by XTT method. Conditions: PBMC (peripheral blood mononuclear cells), read-out: Activity. Format: cell-based. The procedure, abridged:
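Human PBMCs from healthy donors isolated by density gradient from buffy coats, kept in RPMI 1640 with 10% heat-inactivated FBS, penicillin, streptomycin, 2 mM glutamine, 10 mM Hepes; stimulated 2–3 days with 5 µg/mL PHA, then kept with 5 U/mL IL-2. Compound at 700 µM, 5% CO2, 37 °C; XTT added, OD 450 nm after 2 h; duplicate, at least three times.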
In general terms: Formazan colour is commonly taken as a measure of viable cells.

Data set [6] concerns Staphylococcus epidermidis. Description: Antibacterial activity against drug-resistant Staphylococcus epidermidis clinical isolate at 16 ug/ml. In kind it is functional, organism-based.
A further data set has as its system Escherichia coli. Description: Antibacterial activity against drug-resistant Escherichia coli clinical isolate assessed as inhibition zone diameter after 24 hrs by antibacterial susceptibility test. In kind it is functional, organism-based.
Data set [7] relates to Staphylococcus epidermidis. Description: Antibacterial activity against drug-resistant Staphylococcus epidermidis clinical isolate at 5 mg/ml. Format: functional, organism-based. The procedure, abridged:
as §1

≈ marks a conversion by molar mass, not a printed value. Calls of active or inactive are those of the source. No cut-off for these calls is given here.

For the compound `O=C(O)c1cnc2c(cnn2-c2ccccc2)c1Nc1cccc(F)c1`, the result (in the data set with Serratia marcescens; in the data set with Proteus mirabilis; in the data set with Pseudomonas aeruginosa; with Enterobacter cloacae; in data set [1]; in the data set with Klebsiella pneumoniae) was inactive. For the same compound, the outcome with Enterococcus faecalis and in the data set with Escherichia coli was inactive. The result in data set [2] and in data set [6] was Active. Further, the “inhibition zone (IZ)” value in data set [3] worked out at 20 mm. The MIC – broadly, the lowest concentration that inhibits growth of the organism – in data set [4] came out at 16 µg/mL (≈ 45.9 µM). In [5], the viability at 700 µM stood at 100%.
For `Cc1cccc(Nc2c(C(=O)O)cnc3c2cnn3-c2ccccc2)c1`, the outcome (with Serratia marcescens; with Proteus mirabilis; in the data set with Pseudomonas aeruginosa; in the data set on Enterobacter cloacae; in data set [1]; in the data set with Klebsiella pneumoniae) was inactive. The outcome with Enterococcus faecalis and in the data set on Escherichia coli was inactive. Also, the “inhibition zone (IZ)” value in [3] is 16 mm. The compound also returned an MIC in data set [4] of 64 µg/mL (≈ 186 µM). Further, in data set [5], the viability at 700 µM was 100%.
Consider `COc1cccc(Nc2c(C(=O)O)cnc3c2cnn3-c2ccccc2)c1`, for which the result (with Serratia marcescens; in the data set with Proteus mirabilis; with Pseudomonas aeruginosa; in the data set on Enterobacter cloacae; in data set [1]; in the data set with Klebsiella pneumoniae) was inactive. For the same compound, the outcome in the data set on Enterococcus faecalis and in the data set on Escherichia coli was inactive. In addition, the “inhibition zone (IZ)” value in data set [3] is 15 mm. Inhibition of growth in data set [4] (MIC) required 16 µg/mL (≈ 44.4 µM). Besides, in data set [5], the viability at 700 µM was 100%.
For `O=C(O)c1cnc2c(cnn2-c2ccccc2)c1Nc1cccc(Cl)c1`, the outcome (in the data set on Serratia marcescens; in the data set on Proteus mirabilis; with Pseudomonas aeruginosa; with Enterobacter cloacae; in data set [1]; in the data set on Klebsiella pneumoniae) was inactive. The outcome with Enterococcus faecalis and in the data set on Escherichia coli was inactive. Besides, in data set [3], the “inhibition zone (IZ)” value was determined as 17 mm. Also, in data set [4], inhibition of growth (MIC) required 16 µg/mL (≈ 43.9 µM). Moreover, the viability at 700 µM in data set [5] stood at 100%.
Turning to `O=C(O)c1cnc2c(cnn2-c2ccccc2)c1Nc1ccccc1F`, the result in data set [7] was inactive.
As to `O=C(O)c1cnc2c(cnn2-c2ccccc2)c1Nc1ccc(F)cc1`, the outcome (in the data set on Serratia marcescens; in the data set with Proteus mirabilis; in the data set with Pseudomonas aeruginosa; with Enterobacter cloacae; in [1]; in the data set on Klebsiella pneumoniae) was inactive. In addition, the outcome (in the data set on Enterococcus faecalis; in data set [7]; in the data set with Escherichia coli) was inactive. In addition, the “inhibition zone (IZ)” value in data set [3] is 0 mm. Further, the viability at 700 µM in [5] turned out to be 100%.
As for `O=C(O)c1cnc2sccc2c1Nc1ccc(Cl)cc1`, the outcome (in the data set with Serratia marcescens; with Proteus mirabilis; with Pseudomonas aeruginosa; in the data set with Enterobacter cloacae; in [1]; in the data set on Klebsiella pneumoniae) was inactive. For the same compound, the outcome in the data set on Enterococcus faecalis and in the data set with Escherichia coli was inactive. Also, in [3], the “inhibition zone (IZ)” value was determined as 0 mm. Further, the viability at 700 µM in data set [5] is 100%.
On to `O=C(O)c1cnc2c(cnn2-c2ccccc2)c1Nc1ccc([N+](=O)[O-])cc1`, for which the outcome (in the data set on Serratia marcescens; in the data set on Proteus mirabilis; with Pseudomonas aeruginosa; in the data set on Enterobacter cloacae; in [1]; in the data set on Klebsiella pneumoniae) was inactive. Besides, the result in the data set with Enterococcus faecalis and with Escherichia coli was inactive. Besides, the “inhibition zone (IZ)” value in data set [3] stood at 0 mm. Also, the viability at 700 µM in [5] was determined as 88%.
Consider `Cc1ccc(Nc2c(C(=O)O)cnc3sccc23)cc1`, for which the outcome (with Serratia marcescens; in the data set with Proteus mirabilis; in the data set with Pseudomonas aeruginosa; with Enterobacter cloacae; in data set [1]; with Klebsiella pneumoniae) was inactive. The outcome with Enterococcus faecalis and in the data set on Escherichia coli was inactive. Also, the “inhibition zone (IZ)” value in [3] came to 0 mm. For the same compound, the viability at 700 µM in data set [5] is 100%.
As for `COc1cccc(Nc2c(C(=O)O)cnc3sccc23)c1`, the result (in the data set with Serratia marcescens; in the data set with Proteus mirabilis; in the data set on Pseudomonas aeruginosa; with Enterobacter cloacae; in [1]; in the data set with Klebsiella pneumoniae) was inactive. In addition, the result with Enterococcus faecalis and in the data set on Escherichia coli was inactive. The “inhibition zone (IZ)” value in data set [3] worked out at 0 mm. Moreover, the viability at 700 µM in [5] stood at 100%.
On to `O=C(O)c1cnc2c(cnn2-c2ccccc2)c1Nc1cccc(Br)c1`, for which the outcome (in the data set with Serratia marcescens; in the data set on Proteus mirabilis; with Pseudomonas aeruginosa; in the data set on Enterobacter cloacae; in data set [1]; in the data set with Klebsiella pneumoniae) was inactive. Also, the result with Enterococcus faecalis and with Escherichia coli was inactive. Besides, the “inhibition zone (IZ)” value in [3] is on record as 17 mm. Also, the lowest concentration to inhibit growth in data set [4] (MIC) was 16 µg/mL (≈ 39.1 µM). Further, in data set [5], the viability at 700 µM was determined as 100%.
